Source: ChEMBL document CHEMBL4359813, “Synthesis and antimycobacterial activity of imidazo[1,2-b][1,2,4,5]tetrazines” (2019)
Calls of active or inactive are those of the source. No cut-off for these calls is given here.

Legend:
[1] = tested on: Mycolicibacterium smegmatis MC2 155; assay: Inhibition of STPK in Mycobacterium smegmatis MC2 155 expressing aminoglycoside phophotransferase-8 assessed as growth inhibition at 25 nmol/disk after 18 hrs in presence of kanamycin by paper disk method
[2] = tested on: Mycolicibacterium smegmatis; assay: Antimycobacterial activity against Mycobacterium smegmatis atR14 assessed as decrease in drug resistance development at 15 ug/disc after 2 to 3 days by paper disc method; format: functional, organism-based
Summary of the method: (§1)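 Mutant M. smegmatis strains were grown in Middlebrook 7H9/OADC/Tween/glycerol to OD600 1.2. Cultures were diluted 1:9:10 (culture:water:M290) and overlaid on M290 agar. Commercial or impregnated paper discs were applied and plates incubated 2–3 days at 37 °C. Inhibition halos were measured to 1 mm, run in triplicate, mean ± SD.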

[3] = tested on: Mycolicibacterium smegmatis; assay: Antimycobacterial activity against Mycobacterium smegmatis atR11 assessed as decrease in drug resistance development at 15 ug/disc after 2 to 3 days by paper disc method; format: functional, organism-based; summary of the method: as §1
[4] = tested on: Mycolicibacterium smegmatis; assay: Antimycobacterial activity against Mycobacterium smegmatis atR2 assessed as decrease in drug resistance development at 15 ug/disc after 2 to 3 days by paper disc method; format: functional, organism-based; summary of the method: as §1
[5] = tested on: Mycolicibacterium smegmatis; assay: Antimycobacterial activity against Mycobacterium smegmatis atR9 assessed as decrease in drug resistance development at 15 ug/disc after 2 to 3 days by paper disc method; format: functional, organism-based
Summary of the method: (§2)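 Drug-resistant M. smegmatis mc2 155 mutants, isolated on M290 agar with 3.5-4× MIC of compound and resistance re-confirmed, grown in Middlebrook 7H9 (OADC, 0.1% Tween-80, 0.4% glycerol) to OD600 1.2. Diluted 1:9:10 culture:water:M290 and poured as top layer on M290 agar. Impregnated paper discs applied; 37 °C for 2–3 days. Halos measured to nearest 1 mm; triplicates, mean ± SD versus control strain.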

[6] = tested on: Mycolicibacterium smegmatis; assay: Antimycobacterial activity against Mycobacterium smegmatis atR8 assessed as decrease in drug resistance development at 15 ug/disc after 2 to 3 days by paper disc method; format: functional, organism-based; summary of the method: as §2
[7] = tested on: Mycolicibacterium smegmatis; assay: Antimycobacterial activity against Mycobacterium smegmatis atR1 assessed as decrease in drug resistance development at 15 ug/disc after 2 to 3 days by paper disc method; format: functional, organism-based; summary of the method: as §1

| SMILES | inhibition zone (IZ) [1] [mm] | Activity [2] | Activity [3] | Activity [4] | Activity [5] | Activity [6] | Activity [7] |
| --- | --- | --- | --- | --- | --- | --- | --- |
| CC(C)Sc1cnc2nnc(-n3ccnc3)nn12 | 13.8 |  |  |  |  |  |  |
| CC[C@H]1OC(=O)[C@H](C)[C@@H](O[C@H]2C[C@@](C)(OC)[C@@H](O)[C@H](C)O2)[C@H](C)[C@@H](O[C@@H]2O[C@H](C)C[C@H](N(C)C)[C@H]2O)[C@](C)(O)C[C@@H](C)C(=O)[C@H](C)[C@@H](O)[C@]1(C)O |  | inactive | inactive | inactive | inactive | inactive | inactive |
